The source made the active and inactive calls. The calls are words filed in the database; no cut-off is given here.
What was measured:
Oryctolagus cuniculus [1] = species on record: Oryctolagus cuniculus; test: Inhibition of rabbit plasma Lp-PLA2 at 10 microM by liquid scintillation counting; format: cell-free
Procedure, shortened: (§1)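 Plasma used as the enzyme source. Compounds were added from DMSO solution to buffer of 50 mmol/L HEPES (pH 7.4) and 150 mmol/L NaCl. Preincubated 5 min at 37 °C, then [3H]PAF (1uCi) was added and incubated 10 min at 37 °C. Lipids were extracted with CHCl3/MeOH (2:1) and centrifuged at 12000g, 4 °C, 15 min. Supernatant radioactivity was counted. Result is % inhibition at the tested concentration.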

Oryctolagus cuniculus [2] = species on record: Oryctolagus cuniculus; test: Inhibition of rabbit plasma Lp-PLA2 at 1 microM by liquid scintillation counting; format: cell-free; procedure, shortened: as §1
Oryctolagus cuniculus [3] = species on record: Oryctolagus cuniculus; test: Inhibition of rabbit plasma Lp-PLA2 at 100 nM by liquid scintillation counting; format: cell-free; procedure, shortened: as §1
Homo sapiens [4] = species on record: Homo sapiens; test: Inhibition of human plasma Lp-PLA2 at 10 nM by liquid scintillation counting; format: cell-free; procedure, shortened: as §1
Oryctolagus cuniculus [5] = species on record: Oryctolagus cuniculus; test: Inhibition of rabbit plasma Lp-PLA2 at 10 nM by liquid scintillation counting; format: cell-free; procedure, shortened: as §1
Homo sapiens [6] = species on record: Homo sapiens; test: Inhibition of human plasma Lp-PLA2 at 1 nM by liquid scintillation counting; format: cell-free; procedure, shortened: as §1
Mus musculus [7] = test: Inhibition of plasma Lp-PLA2 in Apo-E mouse model at 50 mg/kg, ip measured after 12 hrs by in vivo inhibition assay; format: functional, organism-based; parameters: dose 50 mg/kg
Mus musculus [8] = test: Inhibition of plasma Lp-PLA2 in Apo-E mouse model at 50 mg/kg, ip measured after 24 hrs by in vivo inhibition assay; format: functional, organism-based; parameters: dose 50 mg/kg

inhibition (Oryctolagus cuniculus [1]) [%]	inhibition (Oryctolagus cuniculus [2]) [%]	inhibition (Oryctolagus cuniculus [3]) [%]	inhibition (Homo sapiens [4]) [%]	inhibition (Oryctolagus cuniculus [5]) [%]	inhibition (Homo sapiens [6]) [%]	Compound	inhibition (Mus musculus [7])	inhibition (Mus musculus [8])
3	–	–	–	–	–	O=c1nc(SCc2ccc(F)cc2)n(Cc2nccn2Cc2ccc(-c3ccccc3)cc2)c2c1CCC2	–	–
–	–	85	78	21	60	CCN(CC)Cc1nnc(Cn2c(SCc3ccc(F)cc3)nc(=O)c3c2CCC3)n1Cc1ccc(-c2ccc(C(F)(F)F)cc2)cc1	–	–
–	95	67	–	–	–	O=c1nc(SCc2ccc(F)cc2)n(Cc2nncn2Cc2ccc(-c3ccc(C(F)(F)F)cc3)cc2)c2c1CCC2	–	–
–	–	76	69	16	23	C[C@@H]1CN(Cc2nnc(Cn3c(SCc4ccc(F)cc4)nc(=O)c4c3CCC4)n2Cc2ccc(-c3ccc(C(F)(F)F)cc3)cc2)C[C@H](C)O1	–	–
–	–	75	68	7	49	CCS(=O)(=O)NCc1nnc(Cn2c(SCc3ccc(F)cc3)nc(=O)c3c2CCC3)n1Cc1ccc(-c2ccc(C(F)(F)F)cc2)cc1	–	–
–	80	17	–	–	–	O=c1nc(SCc2ccc(F)cc2)n(Cc2nccn2Cc2ccc(-c3ccc(C(F)(F)F)cc3)cc2)c2c1CCC2	–	–
–	–	99	95	82	80	CCN(CC)CCN(Cc1ccc(-c2ccc(C(F)(F)F)cc2)cc1)C(=O)Cn1c(SCc2ccc(F)cc2)nc(=O)c2c1CCC2	Active	–
–	–	93	97	91	77	C[N+](C)(C)Cc1nnc(Cn2c(SCc3ccc(F)cc3)nc(=O)c3c2CCC3)n1Cc1ccc(-c2ccc(C(F)(F)F)cc2)cc1	–	–
–	–	91	92	34	71	CC(C)c1nnc(Cn2c(SCc3ccc(F)cc3)nc(=O)c3c2CCC3)n1Cc1ccc(-c2ccc(C(F)(F)F)cc2)cc1	–	–
–	–	79	73	10	11	Cc1nnc(Cn2c(SCc3ccc(F)cc3)nc(=O)c3c2CCC3)n1Cc1ccc(-c2ccc(C(F)(F)F)cc2)cc1	–	–
–	–	85	77	13	35	CC(C)N(C)Cc1nnc(Cn2c(SCc3ccc(F)cc3)nc(=O)c3c2CCC3)n1Cc1ccc(-c2ccc(C(F)(F)F)cc2)cc1	–	–
40	–	–	–	–	–	CCn1c(Cc2ccc(-c3ccc(C(F)(F)F)cc3)cc2)nnc1Cn1c(SCc2ccc(F)cc2)nc(=O)c2c1CCC2	–	–
–	–	87	93	34	68	O=c1nc(SCc2ccc(F)cc2)n(Cc2nnc(C3CC3)n2Cc2ccc(-c3ccc(C(F)(F)F)cc3)cc2)c2c1CCC2	–	–
–	–	67	67	8	44	CC(=O)NCc1nnc(Cn2c(SCc3ccc(F)cc3)nc(=O)c3c2CCC3)n1Cc1ccc(-c2ccc(C(F)(F)F)cc2)cc1	–	–
–	–	87	75	13	54	CN(C)Cc1cnc(Cn2c(SCc3ccc(F)cc3)nc(=O)c3c2CCC3)n1Cc1ccc(-c2ccc(C(F)(F)F)cc2)cc1	–	–
–	–	86	69	11	58	O=c1nc(SCc2ccc(F)cc2)n(Cc2ncc(CN3CCCCC3)n2Cc2ccc(-c3ccc(C(F)(F)F)cc3)cc2)c2c1CCC2	–	–
–	–	90	82	20	64	CCN1CCN(Cc2nnc(Cn3c(SCc4ccc(F)cc4)nc(=O)c4c3CCC4)n2Cc2ccc(-c3ccc(C(F)(F)F)cc3)cc2)CC1	–	–
–	–	73	65	23	58	O=c1nc(SCc2ccc(F)cc2)n(Cc2nnc(CO)n2Cc2ccc(-c3ccc(C(F)(F)F)cc3)cc2)c2c1CCC2	–	–

Further lines, the compound ahead of its results:

Compound	inhibition (Oryctolagus cuniculus [1]) [%]	inhibition (Oryctolagus cuniculus [2]) [%]	inhibition (Oryctolagus cuniculus [3]) [%]	inhibition (Homo sapiens [4]) [%]	inhibition (Oryctolagus cuniculus [5]) [%]	inhibition (Homo sapiens [6]) [%]	inhibition (Mus musculus [7])	inhibition (Mus musculus [8])
O=c1nc(SCc2ccc(F)cc2)n(Cc2nccn2Cc2ccc(-c3ccc(Cl)cc3)cc2)c2c1CCC2	50	2	–	–	–	–	–	–
COC(=O)C(C)(C)N1CCN(Cc2nnc(Cn3c(SCc4ccc(F)cc4)nc(=O)c4c3CCC4)n2Cc2ccc(-c3ccc(C(F)(F)F)cc3)cc2)CC1	–	–	67	51	15	45	–	–
O=c1nc(SCc2ccc(F)cc2)n(Cc2ncc(C[N+]3(Cc4ccc(F)cc4)CCCC3)n2Cc2ccc(-c3ccc(C(F)(F)F)cc3)cc2)c2c1CCC2	–	–	–	97	88	79	–	–
CCN(CC)Cc1cnc(Cn2c(SCc3ccc(F)cc3)nc(=O)c3c2CCC3)n1Cc1ccc(-c2ccc(C(F)(F)F)cc2)cc1	–	–	88	75	10	52	–	–
CCCCCCCCCCc1cnc(Cn2c(SCc3ccc(F)cc3)nc(=O)c3c2CCC3)n1CCN(CC)CC	6	–	–	–	–	–	–	–
CN(Cc1nnc(Cn2c(SCc3ccc(F)cc3)nc(=O)c3c2CCC3)n1Cc1ccc(-c2ccc(C(F)(F)F)cc2)cc1)C1CC1	–	–	86	77	16	38	–	–
Cc1ccc(-c2ccc(Cn3ccnc3Cn3c(SCc4ccc(F)cc4)nc(=O)c4c3CCC4)cc2)cc1	28	–	–	–	–	–	–	–
C[N+](C)(Cc1ccc(F)cc1)Cc1nnc(Cn2c(SCc3ccc(F)cc3)nc(=O)c3c2CCC3)n1Cc1ccc(-c2ccc(C(F)(F)F)cc2)cc1	–	–	97	99	91	95	–	Active
CCCCCCCCCCc1nnc(Cn2c(SCc3ccc(F)cc3)nc(=O)c3c2CCC3)n1CC	27	–	–	–	–	–	–	–
O=c1nc(SCc2ccc(F)cc2)n(Cc2ncc(CN3CCCC3)n2Cc2ccc(-c3ccc(C(F)(F)F)cc3)cc2)c2c1CCC2	–	–	79	67	10	21	–	–
CCn1c(Cn2c(SCc3ccc(F)cc3)nc(=O)c3c2CCC3)nnc1-c1ccc(-c2ccc(C(F)(F)F)cc2)cc1	34	21	–	–	–	–	–	–
C[N+](C)(Cc1ccc(F)cc1)Cc1cnc(Cn2c(SCc3ccc(F)cc3)nc(=O)c3c2CCC3)n1Cc1ccc(-c2ccc(C(F)(F)F)cc2)cc1	–	–	99	97	97	85	–	–
CN(C)C1CCN(Cc2nnc(Cn3c(SCc4ccc(F)cc4)nc(=O)c4c3CCC4)n2Cc2ccc(-c3ccc(C(F)(F)F)cc3)cc2)CC1	–	–	82	71	11	57	–	–
CN(C)Cc1nnc(Cn2c(SCc3ccc(F)cc3)nc(=O)c3c2CCC3)n1Cc1ccc(-c2ccc(C(F)(F)F)cc2)cc1	–	–	88	85	21	62	–	–
CN(Cc1ccc(F)cc1)Cc1nnc(Cn2c(SCc3ccc(F)cc3)nc(=O)c3c2CCC3)n1Cc1ccc(-c2ccc(C(F)(F)F)cc2)cc1	–	–	90	93	10	71	–	–
CC(O)c1nnc(Cn2c(SCc3ccc(F)cc3)nc(=O)c3c2CCC3)n1Cc1ccc(-c2ccc(C(F)(F)F)cc2)cc1 (configuration not stated)	–	–	90	89	29	68	–	–
CCN(CC)CCn1c(-c2ccc(-c3ccc(C(F)(F)F)cc3)cc2)cnc1Cn1c(SCc2ccc(F)cc2)nc(=O)c2c1CCC2	20	16	–	–	–	–	–	–
CCCc1nnc(Cn2c(SCc3ccc(F)cc3)nc(=O)c3c2CCC3)n1Cc1ccc(-c2ccc(C(F)(F)F)cc2)cc1	–	–	88	88	25	65	–	–
CCCCCCCCCCCCn1ccnc1Cn1c(SCc2ccc(F)cc2)nc(=O)c2c1CCC2	88	42	–	–	–	–	–	–

From ChEMBL document CHEMBL2331148, “Design and synthesis of imidazole and triazole derivatives as Lp-PLA₂ inhibitors and the unexpected discovery of highly potent quaternary ammonium salts” (Bioorg Med Chem Lett, 2013)
